In test [1] the target is T1, Hypoxia inducible factors; HIF-1-alpha, HIF-2-alpha (Homo sapiens, UniProt Q16665+Q99814). Description: Inhibition of HIF1 activation in human AGS cells assessed as inhibition of hypoxia-induced luciferase expression after 16 hrs by reporter assay. In kind it is cell-based. The method, boiled down: (§1)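 Cells transiently cotransfected with pGL3-HRE-luciferase (six HRE copies from human VEGF gene) plus pRL-CMV, plated at 5 × 10^4 cells/well, grown 48 h, then exposed to varied compound concentrations (up to 20 µM) for 16 h at 1% O2/94% N2/5% CO2, 37 °C. Dual-luciferase read-out, firefly normalized to Renilla; IC50 from mean ± SD of three experiments; 17-DMAG positive control.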
In general terms: In a reporter assay the amount or activity of a reporter protein is the signal.

Test [2] concerns AGS. Description: Viability of human AGS cells under normoxic conditions after 24 hrs by MTT assay. The format is functional, cell-based. The essentials: (§2)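 Cells seeded 5 × 10^4/well, settled 3 h at 37 °C, then exposed to a concentration range of compound under normoxia or hypoxia (1% O2) for 24 h. MTT (10 µL of 5 mg/mL stock) added for 4 h, formazan dissolved in DMSO, absorbance at 570 nm; LD50 derived, mean ± SD of three experiments.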
On the technique in general: Tetrazolium assays rely on reduction of a dye to a coloured formazan, in cell work by metabolically active cells.

Test [3] concerns the target T1, Hypoxia inducible factors; HIF-1-alpha, HIF-2-alpha. Description: Inhibition of HIF1 activation in human Hep3B cells assessed as inhibition of hypoxia-induced luciferase expression after 16 hrs by reporter assay. The format is cell-based. The settings on record: hep 3b2. The essentials: as §1
A short description of test [4]: Viability of human Hep3B cells under normoxic conditions after 24 hrs by MTT assay. In kind it is functional, cell-based, Hep 3B2. The essentials:
as §2

The subject of test [5] is AGS. Description: Viability of human AGS cells under hypoxic conditions after 24 hrs by MTT assay. In kind it is functional, cell-based. The method, boiled down:
as §2

The nature of test [6]: Viability of human Hep3B cells under hypoxic conditions after 24 hrs by MTT assay. In kind it is functional, cell-based, Hep 3B2. The essentials: as §2
Test [7] deals with Hep 3B2. Description: Inhibition of hypoxia-induced HIF1alpha accumulation in Hep3B cells. The format is functional, cell-based. The settings on record: Homo sapiens. The essentials:
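Hep3B cells plated at 1.5 × 10^5 cells per cm2, grown overnight at 37 °C, exposed to a range of concentrations for 1 h, then held 12 h hypoxic (1% O2, 94% N2, 5% CO2, 37 °C). HIF-1α was measured in total lysates (50 µg) by Western blot after 6% SDS-PAGE with rabbit anti-HIF-1α, with ECL detection. TOPO I served as loading control.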

The subject of test [8] is Hep 3B2. Description: Inhibition of hypoxia-induced secreted VEGF levels in Hep3B cells after 16 hr by ELISA. Particulars: Homo sapiens.
Test [9] can be described thus: Suppression of hypoxia-induced VEGF mRNA expression in Hep3B cells after 1 hr by RT-PCR. In kind it is functional, cell-based. The settings on record: Homo sapiens; Hep 3B2; in the assay text read “after 16 hr” for “after 1 hr”. The essentials: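 Hep3B cells pretreated 1 h with graded compound concentrations, then held 16 h under hypoxia (1% O2, 94% N2, 5% CO2, 37 °C). Total RNA isolated and VEGF transcript detected by RT-PCR, product identity confirmed by sequencing.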

This note sets out measurements from ChEMBL document CHEMBL1145453, “Abietane diterpenes from Salvia miltiorrhiza inhibit the activation of hypoxia-inducible factor-1” (J Nat Prod, 2007).

Consider `Cc1cccc2c3c(ccc12)C(=O)C(C(C)CO)=C(O)C3=O` (stereo unspecified) [DANSHENXINKUN A], for which the half-inhibitory concentration (IC50) in test [1] was greater than 20 µM; in [2] it was greater than 50 µM; in test [3], greater than 20 µM; in [4], greater than 50 µM.

`COC(=O)[C@@]1(C)CCCc2c1ccc1c2C(=O)C(=O)c2c(C)coc2-1` [METHYL TANSHINONATE]: the half-inhibitory concentration (IC50) in test [1] is 7.48 µM; in test [2], greater than 50 µM; in test [3], 7.34 µM; in [4], greater than 50 µM.

For `C[C@H]1COC2=C1C(=O)C(=O)c1c2ccc2c1CCCC2(C)C` [CRYPTOTANSHINONE], the IC50 in test [1] was 1.58 µM; in [5] it was 10.2 µM; in [2], 13.5 µM; in [3], 1.36 µM; in [4] it was greater than 30 µM; in test [6], greater than 30 µM.

In the case of `Cc1cccc2c3c(ccc12)C(=O)C(C(C)C)=CC3=O` [12-DEOXYTANSHINQUINONE B], the IC50 is 15.1 µM in test [1], 21.6 µM in [2], 10.6 µM in [3] and greater than 50 µM in test [4].

As to `Cc1coc2c1C(=O)C(=O)c1c-2ccc2c1CCCC2(C)C` [TANSHINONE IIA], the IC50 is 7.53 µM in [1]; 6.8 µM in [5]; 10 µM in test [2]; 6.18 µM in test [3]; greater than 50 µM in [4]; greater than 50 µM in test [6].

Turning to `Cc1cccc2c3c(ccc12)C1=C(C(=O)C3=O)[C@@H](C)CO1` [DIHYDROTANSHINONE I], the IC50 in [1] was 2.05 µM; in test [5], 47.7 µM; in test [2], greater than 50 µM; in test [3], 2.29 µM; in test [7], 3.2 µM; in [4] it was greater than 50 µM. In [6], this compound gave an IC50 greater than 50 µM.

Take `Cc1coc2c1C(=O)C(=O)c1c-2ccc2c(C)cccc12` [TANSHINONE I]: the IC50 is 12.5 µM in [1], greater than 50 µM in test [2], 8.51 µM in test [3] and greater than 50 µM in test [4].

In the case of `Cc1cccc2c3c(ccc12)C(=O)C(=O)C1=C3OC[C@H]1C` [DIHYDROISOTANSHINONE II], the concentration for half-maximal inhibition (IC50) is greater than 20 µM in [1], greater than 50 µM in [2], greater than 20 µM in test [3] and greater than 50 µM in test [4].

For the compound `C[C@H](CO)C1=C(O)C(=O)c2c(ccc3c2CCCC3(C)C)C1=O` [NEOCRYPTOTANSHINONE], the IC50 in test [1] is 12.7 µM; in test [2], greater than 50 µM; in test [3], greater than 20 µM; in test [4] it was greater than 50 µM.

For the compound `CC(C)C1=CC(=O)c2c(ccc3c2CCCC3(C)C)C1=O` [SIBIRIQUINONE B], the half-maximal inhibitory concentration (IC50) was 3.36 µM in test [1]; greater than 50 µM in test [5]; greater than 50 µM in [2]; 3.18 µM in [3]; greater than 50 µM in [4]; greater than 50 µM in [6].

Regarding `CC(C)C1=CC(=O)c2c(ccc3c2C=CCC3(C)C)C1=O` [SIBIRIQUINONE A], the IC50 was 0.34 µM in [1]; 21.2 µM in test [5]; 35.7 µM in test [2]; 3.5 µM in test [8]; 0.28 µM in test [3]; 0.4 µM in test [7]. Further, the IC50 in test [4] and in [6] was greater than 50 µM each time. For the same compound, the Activity result in test [9] is “Dose-dependent effect”.

On to `CO[C@H]1/C=C\C=C(/C)C(=O)NC2=CC(=O)C(NCCN(C)C)=C(C[C@@H](C)C[C@H](OC)[C@H](O)[C@@H](C)/C=C(\C)[C@@H]1OC(N)=O)C2=O` [ALVESPIMYCIN], for which the figures for the IC50 in test [1], in [3] and in [4] were 0.036 µM, 0.061 µM and greater than 50 µM, respectively.

A word on the IC50: it is the concentration that inhibits the measured activity by half.
